Data reported in ChEMBL document CHEMBL5236549, “Discovery of 2-Sulfinyl-Diazabicyclooctane Derivatives, Potential Oral β-Lactamase Inhibitors for Infections Caused by Serine β-Lactamase-Producing Enterobacterales” (J Med Chem, 2021).
≈ marks a conversion by molar mass, not a printed value.

Tests used:
[1] = Inhibition of bacterial beta-lactamase KPC-2 using nitrocefin as substrate incubated for 20 mins; parameters: species or system Bacteria
Summary of the method: (§1)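 Nitrocefin hydrolysis read by absorbance. Enzyme titrated to give about 0.2 absorbance change over the no-enzyme control. Enzyme added to nitrocefin (final 50 μg/mL) plus inhibitor, no preincubation, read after 20 min at 35 °C. IC50 is 50% reduction of hydrolysis. N = 1.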

[2] = Inhibition of bacterial beta-lactamase CMY-2 using nitrocefin as substrate incubated for 20 mins; parameters: species or system Bacteria; summary of the method: as §1
[3] = Inhibition of bacterial beta-lactamase OXA-48 using nitrocefin as substrate incubated for 20 mins; parameters: species or system Bacteria; summary of the method: as §1
Escherichia coli [4] = experiment: Antibacterial activity against Escherichia coli ATCC SR34100 assessed as reduction in bacterial growth by measuring minimum […] concentration incubated for 16 to 24 hrs by CLSI based two-fold serial dilution method; format: functional; settings: time 16-24 hrs
Summary of the method: (§2)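 MPC₁ by broth microdilution: twofold serial dilutions of inhibitor in cation-adjusted Mueller Hinton broth containing ceftibuten at 1 μg/mL. Inoculum about 5 × 10⁴ cfu/well final, set from OD625. Incubation at 35 °C for 16−20 h. […] N = 1.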

Escherichia coli [5] = experiment: Antibacterial activity against Escherichia coli ATCC SR09613 assessed as reduction in bacterial growth by measuring minimum […] concentration incubated for 16 to 24 hrs by CLSI based two-fold serial dilution method; format: functional; settings: time 16-24 hrs; summary of the method: as §2
Klebsiella pneumoniae [6] = experiment: Antibacterial activity against Klebsiella pneumoniae ATCC SR201218 assessed as reduction in bacterial growth by measuring minimum […] concentration incubated for 16 to 24 hrs by CLSI based two-fold serial dilution method; format: functional; settings: time 16-24 hrs; summary of the method: as §2
Enterobacter cloacae [7] = experiment: Antibacterial activity against Enterobacter cloacae SR200030 assessed as inhibition of bacterial growth incubated for 16 to 24 hrs by CLSI based two-fold serial dilution method; format: functional; settings: time 16-24 hrs
Summary of the method: (§3)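 CLSI broth microdilution in cation-adjusted Mueller Hinton broth, twofold serial dilutions, about 5 × 10⁴ cfu/well from OD625, 35 °C for 16−20 h. MIC is the lowest concentration with no visible growth.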

Klebsiella pneumoniae [8] = experiment: Antibacterial activity against Klebsiella pneumoniae SR100758 assessed as inhibition of bacterial growth incubated for 16 to 24 hrs by CLSI based two-fold serial dilution method; format: functional; settings: time 16-24 hrs; summary of the method: as §3
Klebsiella pneumoniae [9] = experiment: Antibacterial activity against Klebsiella pneumoniae SR200263 assessed as inhibition of bacterial growth incubated for 16 to 24 hrs by CLSI based two-fold serial dilution method; format: functional; settings: time 16-24 hrs; summary of the method: as §3
Klebsiella pneumoniae [10] = experiment: Antibacterial activity against Klebsiella pneumoniae SR200487 assessed as inhibition of bacterial growth incubated for 16 to 24 hrs by CLSI based two-fold serial dilution method; format: functional; settings: time 16-24 hrs; summary of the method: as §3
Enterobacter cloacae [11] = experiment: Antibacterial activity against Enterobacter cloacae SR200030 assessed as reduction in bacterial growth by measuring minimum […] concentration incubated for 16 to 24 hrs by CLSI based two-fold serial dilution method; format: functional; settings: time 16-24 hrs
Summary of the method: (§4)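 Inhibitor twofold serially diluted in cation-adjusted Mueller Hinton broth containing ceftibuten 1 μg/mL. About 5 × 10⁴ cfu/well, 35 °C for 16−20 h. […] N = 1.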

Klebsiella pneumoniae [12] = experiment: Antibacterial activity against Klebsiella pneumoniae SR100758 assessed as reduction in bacterial growth by measuring minimum […] concentration incubated for 16 to 24 hrs by CLSI based two-fold serial dilution method; format: functional; settings: time 16-24 hrs; summary of the method: as §4
Klebsiella pneumoniae [13] = experiment: Antibacterial activity against Klebsiella pneumoniae SR201325 assessed as reduction in bacterial growth by measuring minimum […] concentration incubated for 16 to 24 hrs by CLSI based two-fold serial dilution method; format: functional; settings: time 16-24 hrs; summary of the method: as §4
Enterobacter cloacae [14] = experiment: Antibacterial activity against Enterobacter cloacae SR36276 assessed as inhibition of bacterial growth incubated for 16 to 20 hrs by CLSI based two-fold serial dilution method
Escherichia coli [15] = experiment: Antibacterial activity against Escherichia coli ATCC SR34100 assessed as inhibition of bacterial growth incubated for 16 to 20 hrs by CLSI based two-fold serial dilution method
Escherichia coli [16] = experiment: Antibacterial activity against Escherichia coli ATCC SR09613 assessed as inhibition of bacterial growth incubated for 16 to 20 hrs by CLSI based two-fold serial dilution method
Enterobacter cloacae [17] = experiment: Antibacterial activity against Enterobacter cloacae SR100108 assessed as inhibition of bacterial growth incubated for 16 to 20 hrs by CLSI based two-fold serial dilution method
Klebsiella pneumoniae [18] = experiment: Antibacterial activity against Klebsiella pneumoniae SR09635 assessed as inhibition of bacterial growth incubated for 16 to 20 hrs by CLSI based two-fold serial dilution method
Klebsiella pneumoniae [19] = experiment: Antibacterial activity against Klebsiella pneumoniae SR09603 assessed as inhibition of bacterial growth incubated for 16 to 20 hrs by CLSI based two-fold serial dilution method
Klebsiella pneumoniae [20] = experiment: Antibacterial activity against Klebsiella pneumoniae SR201325 assessed as inhibition of bacterial growth incubated for 16 to 20 hrs by CLSI based two-fold serial dilution method
Klebsiella pneumoniae [21] = experiment: Antibacterial activity against Klebsiella pneumoniae ATCC BAA1705 assessed as inhibition of bacterial growth incubated for 16 to 20 hrs by CLSI based two-fold serial dilution method
Klebsiella pneumoniae [22] = experiment: Antibacterial activity against Klebsiella pneumoniae ATCC SR201218 assessed as inhibition of bacterial growth incubated for 16 to 20 hrs by CLSI based two-fold serial dilution method
Enterobacter cloacae [23] = experiment: Antibacterial activity against Enterobacter cloacae SR36276 assessed as reduction in bacterial growth by measuring minimum […] concentration incubated for 16 to 20 hrs by CLSI based two-fold serial dilution method; settings: time 16-20 hrs
Enterobacter cloacae [24] = experiment: Antibacterial activity against Enterobacter cloacae SR100108 assessed as reduction in bacterial growth by measuring minimum […] concentration incubated for 16 to 20 hrs by CLSI based two-fold serial dilution method; settings: time 16-20 hrs
Klebsiella pneumoniae [25] = experiment: Antibacterial activity against Klebsiella pneumoniae SR09635 assessed as reduction in bacterial growth by measuring minimum […] concentration incubated for 16 to 20 hrs by CLSI based two-fold serial dilution method; settings: time 16-20 hrs
Klebsiella pneumoniae [26] = experiment: Antibacterial activity against Klebsiella pneumoniae SR09603 assessed as reduction in bacterial growth by measuring minimum […] concentration incubated for 16 to 20 hrs by CLSI based two-fold serial dilution method; settings: time 16-20 hrs
Klebsiella pneumoniae [27] = experiment: Antibacterial activity against Klebsiella pneumoniae SR200263 assessed as reduction in bacterial growth by measuring minimum […] concentration incubated for 16 to 20 hrs by CLSI based two-fold serial dilution method; settings: time 16-20 hrs
Klebsiella pneumoniae [28] = experiment: Antibacterial activity against Klebsiella pneumoniae SR200487 assessed as reduction in bacterial growth by measuring minimum […] concentration incubated for 16 to 20 hrs by CLSI based two-fold serial dilution method; settings: time 16-20 hrs
Klebsiella pneumoniae [29] = experiment: Antibacterial activity against Klebsiella pneumoniae ATCC BAA1705 assessed as reduction in bacterial growth by measuring minimum potentiating concentration incubated for 16 to 20 hrs by CLSI based two-fold serial dilution method; settings: time 16-20 hrs
[30] = Stability of the compound in phosphate buffer at pH 7.0 assessed as parent compound remaining at 40 degreeC measured after 16 hrs; format: physicochemical; settings: read-out: Stability
Summary of the method: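 Compound held in pH 7.0 phosphate buffer at 40 °C for 16 h; amount remaining reported as %.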

[31] = Cmax in rat at 5 mg/kg,po by LC/MS/MS analysis; format: ADME, organism-based; parameters: dose 5 mg/kg, route po; settings: in vivo
Summary of the method: (§5)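 Plasma of the parent acid measured by LC/MS/MS (methanol precipitation, positive ESI, external standard); oral values follow prodrug dosing (rat fed, dog and monkey fasted). AUC from 0 h to last time point by linear trapezoid; F from oral AUC versus iv AUC of the parent. N = 2 (rat, dog), N = 3 (monkey, mouse).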

[32] = AUC in rat at 5 mg/kg,po by LC/MS/MS analysis; format: ADME, organism-based; parameters: dose 5 mg/kg, route po; settings: in vivo; summary of the method: as §5
[33] = Tmax in rat at 5 mg/kg,po by LC/MS/MS analysis; format: ADME, organism-based; settings: in vivo
[34] = Oral bioavailability in rat at 5 mg/kg by LC/MS/MS analysis; format: ADME, organism-based; settings: in vivo; summary of the method: as §5
[35] = Cmax in dog at 10 mg/kg,po by LC/MS/MS analysis; format: ADME, organism-based, Canis lupus familiaris; parameters: dose 10 mg/kg, route po; settings: in vivo; summary of the method: as §5
[36] = AUC in dog at 10 mg/kg,po by LC/MS/MS analysis; format: ADME, organism-based, Canis lupus familiaris; parameters: dose 10 mg/kg, route po; settings: in vivo; summary of the method: as §5
[37] = Tmax in dog at 10 mg/kg,po by LC/MS/MS analysis; format: ADME, organism-based, Canis lupus familiaris; settings: in vivo
[38] = Oral bioavailability in dog at 10 mg/kg by LC/MS/MS analysis; format: ADME, organism-based, Canis lupus familiaris; settings: in vivo; summary of the method: as §5
[39] = Cmax in monkey at 10 mg/kg,po by LC/MS/MS analysis; format: ADME, organism-based, Macaca mulatta; parameters: dose 10 mg/kg, route po; settings: rhesus monkey, in vivo; summary of the method: as §5
[40] = AUC in monkey at 10 mg/kg,po by LC/MS/MS analysis; format: ADME, organism-based, Macaca mulatta; parameters: dose 10 mg/kg, route po; settings: rhesus monkey, in vivo; summary of the method: as §5
[41] = Tmax in monkey at 10 mg/kg,po by LC/MS/MS analysis; format: ADME, organism-based, Macaca mulatta; settings: rhesus monkey, in vivo
[42] = Oral bioavailability in monkey at 10 mg/kg by LC/MS/MS analysis; format: ADME, organism-based, Macaca mulatta; settings: rhesus monkey, in vivo; summary of the method: as §5

Which IC50 [1] does the source give for `NC(=O)[C@@H]1CC[C@@H]2CN1C(=O)N2OS(=O)(=O)O` [AVIBACTAM] here?
The IC50 was 72 nM.

What about the IC50 [2] of the same compound?
The IC50 was 59 nM.

What about the IC50 [3] of the same compound?
The IC50 was 5700 nM.

What about the MPC (Escherichia coli [4]) of the same compound?
Its MPC is 0.125 µg/mL.

What about the MPC (Escherichia coli [5]) of the same compound?
Its MPC is 0.5 µg/mL.

What about the MPC (Klebsiella pneumoniae [6]) of the same compound?
The MPC was 1 µg/mL.

And the MIC (Enterobacter cloacae [7])?
The MIC was 32 µg/mL (≈ 121 µM).

What about the MIC (Klebsiella pneumoniae [8]) of the same compound?
Its MIC is > 32 µg/mL.

And the MIC (Klebsiella pneumoniae [9])?
Its MIC is > 32 µg/mL.

And the MIC (Klebsiella pneumoniae [10])?
The MIC was > 32 µg/mL.

What about the MPC (Enterobacter cloacae [11]) of the same compound?
The MPC was 16 µg/mL.

What about the MPC (Klebsiella pneumoniae [12]) of the same compound?
The MPC was 2 µg/mL.

And the MPC (Klebsiella pneumoniae [13])?
Its MPC is 2 µg/mL.

What about the MIC (Enterobacter cloacae [14]) of the same compound?
The MIC was 32 µg/mL (≈ 121 µM).

What about the MIC (Escherichia coli [15]) of the same compound?
The MIC was 16 µg/mL (≈ 60.3 µM).

What about the MIC (Escherichia coli [16]) of the same compound?
Its MIC is 16 µg/mL (≈ 60.3 µM).

What about the MIC (Enterobacter cloacae [17]) of the same compound?
Its MIC is 32 µg/mL (≈ 121 µM).

And the MIC (Klebsiella pneumoniae [18])?
The MIC was > 32 µg/mL.

What about the MIC (Klebsiella pneumoniae [19]) of the same compound?
The MIC was > 32 µg/mL.

And the MIC (Klebsiella pneumoniae [20])?
The MIC was 32 µg/mL (≈ 121 µM).

And the MIC (Klebsiella pneumoniae [21])?
Its MIC is 32 µg/mL (≈ 121 µM).

And the MIC (Klebsiella pneumoniae [22])?
Its MIC is > 32 µg/mL.

What about the MPC (Enterobacter cloacae [23]) of the same compound?
The MPC was 4 µg/mL.

What about the MPC (Enterobacter cloacae [24]) of the same compound?
Its MPC is 8 µg/mL.

What about the MPC (Klebsiella pneumoniae [25]) of the same compound?
Its MPC is 0.5 µg/mL.

What about the MPC (Klebsiella pneumoniae [26]) of the same compound?
Its MPC is 8 µg/mL.

And the MPC (Klebsiella pneumoniae [27])?
The MPC was 0.063 µg/mL.

What about the MPC (Klebsiella pneumoniae [28]) of the same compound?
Its MPC is 4 µg/mL.

What about the MPC (Klebsiella pneumoniae [29]) of the same compound?
Its MPC is 0.125 µg/mL.

Which remaining at 16 h [30] does the source give for `CC(C)OC(=O)[C@@H](F)ON1C(=O)N2C[C@H]1CC[C@H]2[S@@+](C)[O-]` here?
Its remaining at 16 h is 56%.

And the Cmax [31]?
The Cmax was 1700 ng/mL.

And the AUC [32]?
Its AUC is 2090 ng·h/mL.

What about the Tmax [33] of the same compound?
The Tmax was 30 min.

And the bioavailability [34]?
Its bioavailability is 67.6%.

What about the Cmax [35] of the same compound?
Its Cmax is 7390 ng/mL.

And the AUC [36]?
The AUC was 18400 ng·h/mL.

And the Tmax [37]?
The Tmax was 48 min.

What about the bioavailability [38] of the same compound?
The bioavailability was 48.1%.

What about the Cmax [39] of the same compound?
Its Cmax is 4380 ng/mL.

And the AUC [40]?
Its AUC is 7060 ng·h/mL.

What about the Tmax [41] of the same compound?
The Tmax was 60 min.

And the bioavailability [42]?
Its bioavailability is 25.5%.
